Screens as filed in PubChem BioAssay.
Shown are actives, neighbours in structure and some others; about 2.3% of the full set was active somewhere.
TRPC4 inh = TRPC4 (mouse) channel inhibition. AID 2247. hit rate 0.39% among 300,000. B-score at 10 µM. HEK293 TRPC4beta/mu-opioid, DAMGO-evoked Fluo4 calcium flux; stronger effect = lower value;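 active = B-score over 3 SD under the library average, no early fluorescence shift, positive overall ratio signal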
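Signal: kinetic Fluo4 fluorescence imaging of calcium influx. Material: stable TRPC4beta/mu-opioid receptor HEK293 cells. Probe or stimulus: DAMGO in two steps, submaximal then maximal.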
TRPC4 PAM = allosteric potentiators of mouse TRPC4 channel; Q9QUQ5; HEK293 TRPC4beta/mu-opioid, DAMGO EC20, Fluo-4 Ca2+ flux; stronger effect = higher value; B-score at 10 µM; hit rate 0.42% among 310,000; AID 2227;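 active = B-score of calcium response area above 5 SD of library B-scores, with initial fluorescence ratio within 5 SD of library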
TRPC6 inh = inhibitors of mouse TRPC6 channel; B-score at 10 µM; hit rate 1.1% among 310,000; Q61143; HEK293-TRPC6, membrane potential dye, ACh-evoked depolarization; stronger effect = lower value;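 active = B-score under library mean minus 3 SD, initial fluorescence not abnormally high, positive integrated signal ratio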;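 also: B-score derived from integrated fluorescence ratio over the kinetic read; more negative B-score means stronger inhibition of depolarization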
Target sequence (Q61143 whole entry, looked up): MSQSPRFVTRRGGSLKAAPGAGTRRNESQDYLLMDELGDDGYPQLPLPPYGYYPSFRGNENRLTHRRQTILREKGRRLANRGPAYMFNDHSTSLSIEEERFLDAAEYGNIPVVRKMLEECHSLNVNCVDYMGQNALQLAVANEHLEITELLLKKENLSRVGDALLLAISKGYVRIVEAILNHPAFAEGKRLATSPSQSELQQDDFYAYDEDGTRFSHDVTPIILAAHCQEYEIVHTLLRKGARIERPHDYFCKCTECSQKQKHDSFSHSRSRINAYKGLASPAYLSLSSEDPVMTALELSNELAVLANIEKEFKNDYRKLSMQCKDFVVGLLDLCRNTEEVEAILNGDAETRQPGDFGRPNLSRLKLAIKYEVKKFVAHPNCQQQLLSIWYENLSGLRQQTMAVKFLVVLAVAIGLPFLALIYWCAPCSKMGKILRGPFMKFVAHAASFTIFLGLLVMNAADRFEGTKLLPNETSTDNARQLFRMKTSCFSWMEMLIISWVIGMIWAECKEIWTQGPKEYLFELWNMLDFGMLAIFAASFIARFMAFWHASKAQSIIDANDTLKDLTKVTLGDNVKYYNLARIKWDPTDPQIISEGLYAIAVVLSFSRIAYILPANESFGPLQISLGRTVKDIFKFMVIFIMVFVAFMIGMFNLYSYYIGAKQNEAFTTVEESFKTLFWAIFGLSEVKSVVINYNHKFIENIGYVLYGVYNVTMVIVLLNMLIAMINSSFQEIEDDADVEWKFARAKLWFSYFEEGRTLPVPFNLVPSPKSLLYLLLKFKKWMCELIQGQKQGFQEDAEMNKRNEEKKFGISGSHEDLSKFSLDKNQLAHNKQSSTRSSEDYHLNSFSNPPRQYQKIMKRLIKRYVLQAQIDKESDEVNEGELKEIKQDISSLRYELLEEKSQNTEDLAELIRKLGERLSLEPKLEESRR
TRPC6 activator = activators of mouse TRPC6 channel; Q61143; B-score at 10 µM; HEK293-TRPC6 membrane potential dye fluorescence; stronger effect = higher value; hit rate 0.13% among 310,000;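 active = B-score of the integrated fluorescence ratio above library mean plus 3 SD, and starting fluorescence ratio within library mean plus 5 SD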;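 also: higher score means more depolarization so channel activation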
TRPC4 agonist = opens the mouse TRPC4 cation channel. B-score at 10 µM. AID 2237. Q9QUQ5. hit rate 0.49% among 310,000. HEK293 TRPC4beta/mu-opioid, Fluo4 calcium fluorescence; stronger effect = higher value;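 active = B-score above 5 SD of library B-scores, and initial fluorescence ratio not above library mean plus 5 SD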;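 also: positive B-score marks a calcium rise read as TRPC4 activation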
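system = HEK293 cells stably co-expressing mouse TRPC4beta and mu-opioid receptor | schedule = Fluo4 dye loading 45 min at room temperature, 110 s recording | measure = B-scored integrated calcium fluorescence ratio | signal = Fluo4 calcium-sensitive dye fluorescence, kinetic, 1 Hz baseline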
TRPC4 spec 2 = second selectivity test of TRPC6 inhibitors: effect on mouse TRPC4 | inhibition, % at 10 µM | hit rate 42% among 920 | HEK293 TRPC4/MOR, membrane potential dye fluorescence; channel activated by saturating DAMGO dose | shares compounds with TRPC6 inh;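 active = compounds whose fluorescence signal differed from control wells by over 3 SD, either direction, in both duplicate plates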
TRPC4 spec = mouse TRPC4 off-target activity of TRPC6 inhibitors. shares compounds with TRPC6 inh. HEK293 TRPC4/mu-opioid, membrane potential fluorescence. activity change, negative = inhibition, % at 10 µM. hit rate 61% among 920;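 active = rise or fall in signal beyond 3 SD of buffer-only wells in both replicate plates, either sign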;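 also: integrated kinetic ratio of fluorescence range over baseline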
HEK293 MPD ctr 2-1 = second check of TRPC6 inhibitor effects in parental HEK293 cells | shares compounds with TRPC6 inh | parental HEK293 membrane potential dye fluorescence; maximal acetylcholine challenge after compound addition | signal change vs control, % at 10 µM | hit rate 31% among 920;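 active = membrane potential signal moving either way by over 3 SD of the maximum-effect control, in both duplicate plates, meaning non-specific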
HEK293 MPD ctr-1 = parental HEK293 nonspecific activity of TRPC6 inhibitors | shares compounds with TRPC6 inh | parental HEK293 membrane potential dye fluorescence | membrane potential signal change, % at 10 µM | hit rate 60% among 920;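 active = membrane potential signal shifting up or down by more than 3 SD of buffer-only wells, on both duplicate plates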
HEK293 MPD ctr-2 = checks TRPC6 modulator effects in parental HEK293 cells; shares compounds with TRPC6 inh; membrane potential dye fluorescence; membrane potential signal change, % at 10 µM; hit rate 51% among 2,400;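 active = membrane potential signal moves up or down beyond 5 SD from buffer-only wells, on both duplicate plates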
HEK293 MPD ctr 2-2 = second check of TRPC6 modulator effects in parental HEK293 cells | inhibition, % at 10 µM | hit rate 14% among 2,400 | membrane potential dye fluorescence; after compound, maximal acetylcholine stimulation | AID 488926 | shares compounds with TRPC6 inh;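 active = membrane potential signal drops by more than 5 SD from the mean control signal, in both duplicate plates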
TRPC4/MOR mod = selectivity of TRPC6 modulators against mouse TRPC4; HEK293 TRPC4/mu-opioid, membrane potential fluorescence; hit rate 69% among 2,400; shares compounds with TRPC6 inh; percent change from control (negative = decrease, positive = increase), % at 10 µM;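 active = membrane potential signal moved up or down beyond 5 SD of buffer control wells, in both duplicate plates, actives on both sides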
TRPC4/MOR inh 2 = second selectivity test of TRPC6 modulators against mouse TRPC4; shares compounds with TRPC6 inh; HEK293 TRPC4/mu-opioid, membrane potential dye fluorescence; stimulated with maximal-effect DAMGO; inhibition, % at 10 µM; hit rate 55% among 2,400;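 active = drop in membrane potential signal beyond 5 SD of the control wells in both duplicate plates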;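 also: TRPC4 counter screen for TRPC6 hits run under conditions tuned for TRPC6 not TRPC4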
TRPC6 block conf = confirmation of mouse TRPC6 inhibitors; HEK293-TRPC6, membrane potential dye, ACh-evoked depolarization; shares compounds with TRPC6 inh; inhibition, % at 10 µM; hit rate 43% among 3,300; AID 488960;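 active = fluorescence ratio falls more than 5 SD below the full-stimulation control mean, in both duplicate runs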;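 also: integrated fluorescence ratio of peak minus minimum over baseline after agonist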
TRPC6 act confirm = mouse TRPC6 activator confirmation; HEK293-TRPC6 membrane potential dye fluorescence, FDSS; activation, % at 10 µM; shares compounds with TRPC6 inh; AID 488961; hit rate 11% among 2,800;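 active = ratio signal rise beyond 5 SD above unstimulated control wells' mean, seen in both duplicate runs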
Of the large screens only hits and unclear results are named; the others gave an inactive call (follow-up assays come after a bar, where shown).

CC(=O)NCCn1c(SCc2ccccc2F)nc2ccccc2c1=O	none
O=C(NNC(=S)NC(=O)c1ccc(Br)cc1)c1cccc([N+](=O)[O-])c1	none
COC(=O)c1c(N2C(=O)Nc3ccccc3N2O)sc2c1CCCC2	TRPC6 activator 12 | HEK293 MPD ctr-2 155% | HEK293 MPD ctr 2-2 inactive | TRPC4/MOR mod 18% | TRPC4/MOR inh 2 inactive | TRPC6 block conf inactive | TRPC6 act confirm 76%
N#Cc1cc2[nH]c3ccccc3c2[n+](-c2ccc([N+](=O)[O-])cc2)c1N	TRPC6 inh -9.9 | HEK293 MPD ctr-2 -322% | HEK293 MPD ctr 2-2 94% | TRPC4/MOR mod -18% | TRPC4/MOR inh 2 97% | TRPC6 block conf 75% | TRPC6 act confirm inactive
O=C1C(=O)c2c(C(=O)c3ccccc3)coc2-c2ccccc21	TRPC6 inh -6.2 | HEK293 MPD ctr-2 -80% | HEK293 MPD ctr 2-2 inactive | TRPC4/MOR mod -18% | TRPC4/MOR inh 2 72% | TRPC6 block conf 60% | TRPC6 act confirm inactive
Cc1ccc(-n2nc(C(N)=O)nc2-c2ccccc2)cc1	none
OCC[C@@H]1C[C@H](O)[C@@H](O)[C@]2(CCCCO2)O1	none
CC[n+]1c(/C=C(\C)SC)sc2ccccc21	TRPC6 inh -10 | HEK293 MPD ctr-2 -262% | HEK293 MPD ctr 2-2 82% | TRPC4/MOR mod -42% | TRPC4/MOR inh 2 58% | TRPC6 block conf 56% | TRPC6 act confirm inactive
COCCn1c(=N)c(C(=O)NCc2ccco2)cc2c(=O)n3cc(C)ccc3nc21	TRPC6 inh -8.24 (no result: TRPC4 inh) | HEK293 MPD ctr-2 422.5% | HEK293 MPD ctr 2-2 119.5% | TRPC4/MOR mod -74.0% | TRPC4/MOR inh 2 39.5% | TRPC6 block conf 50.5% | TRPC6 act confirm inactive
CCCCc1nc2cc(C(=O)NCc3ccccn3)ccc2o1	none
Fc1ccccc1N1CCN(C2CCN(Cc3c[nH]c4ccccc34)CC2)CC1	TRPC6 inh -5.25 | HEK293 MPD ctr-2 148.5% | HEK293 MPD ctr 2-2 inactive | TRPC4/MOR mod 19.0% | TRPC4/MOR inh 2 58.5% | TRPC6 block conf inactive
Cc1ccc(S(=O)(=O)NC2(C(F)(F)F)NC(=O)N(c3ccccc3F)C2=O)cc1 (stereo not drawn)	none
COc1ccc(CCn2c(=N)c(C(=O)NCC3CCCO3)cc3c(=O)n4ccccc4nc32)cc1OC (stereo not drawn)	none
NCCCCCc1nnc(SCc2cccc(Cl)c2)o1	TRPC6 inh -6.8 | TRPC4 spec 2 inactive | TRPC4 spec -0.3% | HEK293 MPD ctr 2-1 inactive | HEK293 MPD ctr-1 0.8% | TRPC6 block conf inactive | TRPC6 act confirm inactive
O=C(CN1CCN(S(=O)(=O)c2ccc(Br)cc2)CC1)N/N=C/c1cccs1	none
CCN(CC)c1ccc(/C=C(/C#N)C(=O)NCc2ccccc2)o1	TRPC6 activator 19 | HEK293 MPD ctr-2 590% | HEK293 MPD ctr 2-2 inactive | TRPC4/MOR mod 183% | TRPC4/MOR inh 2 inactive | TRPC6 block conf inactive | TRPC6 act confirm 132%
c1cc(Nc2ncnc3sc4c(c23)CCC4)ccn1	TRPC6 inh -5.6 | HEK293 MPD ctr-2 -242% | HEK293 MPD ctr 2-2 67% | TRPC4/MOR mod -39% | TRPC4/MOR inh 2 38% | TRPC6 block conf 55% | TRPC6 act confirm inactive
CN1Cc2c(N3CCOCC3)nc3sc(C(=O)c4ccc(Br)cc4)c(N)c3c2CC1(C)C	TRPC6 inh -7.2 | TRPC4 spec 2 inactive | TRPC4 spec -11% | HEK293 MPD ctr 2-1 inactive | HEK293 MPD ctr-1 -161% | TRPC6 block conf inactive | TRPC6 act confirm inactive
Cc1ccc2nc(C)cc(Nc3ccc([N+](=O)[O-])cc3)c2c1	none
COc1ccc(-c2cnc(NCc3cc4c(cc3[N+](=O)[O-])OCO4)n2C)cc1	TRPC6 inh -5.6 | HEK293 MPD ctr-2 inactive | HEK293 MPD ctr 2-2 inactive | TRPC4/MOR mod inactive | TRPC4/MOR inh 2 44% | TRPC6 block conf inactive | TRPC6 act confirm inactive
COc1ccccc1N1CCN(C2CCCCC2NS(=O)(=O)c2ccc(Cl)cc2)CC1 (stereo not drawn)	none
CN1CCCC1CCNc1ccc2c(=O)c3ccccc3oc2c1 (stereo not drawn)	TRPC6 inh -9.5 | TRPC4 spec 2 74% | TRPC4 spec -10% | HEK293 MPD ctr 2-1 inactive | HEK293 MPD ctr-1 inactive | TRPC6 block conf inactive | TRPC6 act confirm inactive
Cc1noc(C)c1S(=O)(=O)Nc1ccc(O)c2c(=O)cc(-c3ccccc3Cl)oc12	none
COCCNC(=O)CN1C(=O)NC2(CCCc3cc(OC)ccc32)C1=O (stereo not drawn)	none
c1ccc(-c2cc3c(N4CCN(c5ccccc5)CC4)ncnc3s2)cc1	none
CC(C)Sc1nc2c(c(=O)[nH]c(=O)n2C)n1CC(O)COc1ccccc1 (stereo not drawn)	TRPC6 inh -5.8 | HEK293 MPD ctr-2 inactive | HEK293 MPD ctr 2-2 inactive | TRPC4/MOR mod 10% | TRPC4/MOR inh 2 inactive | TRPC6 block conf 66% | TRPC6 act confirm inactive
O=[N+]([O-])c1ccc(O)c(C(C#Cc2ccccc2)N2CCOCC2)c1 (stereo not drawn)	none
COc1ccc2nc(C)cc(Nc3ccc(C)cc3)c2c1	TRPC4 inh -7, TRPC6 inh -6.6 | TRPC4 spec 2 42% | TRPC4 spec -26% | HEK293 MPD ctr 2-1 inactive | HEK293 MPD ctr-1 -272% | TRPC6 block conf 68% | TRPC6 act confirm inactive
CCC(=O)Nc1cc(Cl)ccc1C(=O)O	none
Nc1ccc(C(=O)N/N=C/c2cn(Cc3ccc(F)cc3)c3ccccc23)cc1	none
O=C1N/C(=C/c2ccc(N3CCOCC3)o2)C(=O)N1c1cccc(Cl)c1	TRPC6 activator 19 | HEK293 MPD ctr-2 120% | HEK293 MPD ctr 2-2 inactive | TRPC4/MOR mod 34% | TRPC4/MOR inh 2 inactive | TRPC6 block conf inactive | TRPC6 act confirm inactive
CCCC(=O)NC(=S)Nc1ccc(S(=O)(=O)Nc2ccc(OCC)cc2)cc1	none
